Bioassay records (PubChem)
Rows were chosen to be rich in hits. Some 3.1% of all compounds tested hit in one or more screens of this group.
miR122 inh – inhibitors of miR-122 in Huh7 cells; actives 0.3% (n = 340,000); activation (reporter increase), % at 12.5 µM; Huh7 miR-122 Renilla luciferase sensor, 48 h; neutral wells = 0, positive control = 100;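 active = mean replicate activation score at least 90 and every replicate individually at or above 90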;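 note: higher luciferase means less miR-122 activity so hits act as miR-122 inhibitors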
HIV Env fusion – blocks HIV Env-driven cell-cell fusion | AID 651610 | actives 1.1% (n = 360,000) | inhibition, % at 12.3 µM | HeLa-JRFL Env/CEM21 cell fusion, luciferase;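 active = mean replicate inhibition score of at least 50 and every replicate individually at or above 50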;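 note: 0% = plate neutral controls and 100% = maraviroc near 300 nM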
F508del corr – CFTR F508del correction in bronchial cells; activity (quench increase), % at 7.58 µM; CFBE cells, YFP halide quenching; stimulated with forskolin plus potentiator P3; % fluorescence drop versus neutral controls; AID 720511; actives 0.36% (n = 350,000);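 active = mean added fluorescence quench of at least 8% versus neutral control, with both replicates also reaching 8%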;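 note: cells transiently co-express mutant CFTR-F508del with the halide-sensitive YFP; corrector assay measuring rescue of mutant channel to the surface after 24 h compound exposure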
rRNA inh HTS – inhibitors of bacterial rRNA selective over humanized ribosomes; E. coli WT GFP vs humanized-ribosome RFP mutants, fluorescence, 24 h; hits give low values; DMSO median 0, no signal -100; GFP signal change (wild-type ribosome), % (no concentration beside the values); actives 1.6% (n = 350,000); AID 720706;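 active = significant combined selectivity score with lowered wild-type GFP, culture density cut under 30%, mutant RFP and density less affected; inactive = any of these conditions unmet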
Cneo AK release – causes C. neoformans cell lysis. lysis activity, % at 15 µM. actives 0.2% (n = 360,000). AID 651654. adenylate kinase release luminescence, 4 h; normalised: neutral wells 0, clomiphene wells 100;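 active = mean lysis activity across replicates of at least 80%, whatever share of replicates individually reach that level; inactive = mean lysis activity below 80%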
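Material: C. neoformans cells; Schedule: 4 h static compound exposure, 37 °C, read 1 h post-reagent; Measured by: adenylate kinase release luminescence; Read-out: signal increase indicating cell lysis; Controls: Clomiphene as positive lysis control.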
INS-1E GSIS act – GLuc luminescence reporter in INS-1E cells, primary screen for activators of glucose-dependent secretion of insulin. INS-1E GLuc reporter insulin secretion, 2-3 h. activation, % at 16.6 µM. actives 0.61% (n = 370,000). AID 743287;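 active = lowest replicate activation of at least 40%, so every replicate reaches that level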;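 note: 0% = median of neutral control wells and 100% = median of IBMX positive control wells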
Numbers without * were called inactive; . = no result given; [ ] = another dose, or the depositor's remark.

SMILES | miR122 inh | HIV Env fusion | F508del corr | rRNA inh HTS | Cneo AK release | INS-1E GSIS act
CC(=O)Nc1ccc(NC(=O)C2Cc3c(-c4ccc5c(c4)OCO5)ccnc3O2)cc1 (stereo not given) | 1.7 | 4.0 | -5.2 | 0.3 | -3.2 | -3.4
COc1ccc(NC(=O)N[C@@H]2CC[C@H](CCNC(=O)CCN3CCCCC3)O[C@H]2CO)cc1 | -6.0[16.7 µM] | -0.9[16.7 µM] | -1.7 | 0.6 | . | 2.4
O=C1C(Nc2ccc(O)cc2)=C/C(=N/S(=O)(=O)c2cccs2)c2ccccc21 | . | 94.8* | -2.4 | -38.3 | . | -1.9
CCOc1cc(C)c(Cl)cc1S(=O)(=O)NC1CC(C)(C)NC(C)(C)C1 | 180.8* | -36.0 | . | . | . | -1.2
CCc1nc2ccccc2c(C(=O)OCC(=O)NC2CC2)c1C | 5.1 | 4.5 | -0.9 | 8.3 | 0.3 | 23.4
Cc1ccc(S(=O)(=O)NCC(=O)OCC(=O)NCc2ccc3c(c2)OCO3)cc1 | -3.6 | 68.5* | -1.8 | 6.7 | 1.8 | -39.1
CCCN(C)C[C@H]1Oc2cc(-c3cccc(OC)c3)ccc2S(=O)(=O)N([C@H](C)CO)C[C@H]1C | 7.4[16.7 µM] | -20.5[16.7 µM] | -3.9 | -3.1 | 1.3 | -4.7
CCOc1ccc(-c2noc(CCC(=O)NC)n2)cc1OCC | 1.1 | -11.6 | . | . | -2.1 | 56.0*
N#C[C@H]1[C@H](c2ccccc2-c2cccc(F)c2)[C@@H](CO)N1C(=O)C1CCCC1 | . | 22.6[16.7 µM] | 3.8 | -1.5 | . | 10.2
COc1cc2c(-c3ccccc3)c(C)oc2cc1/C=N/NC(N)=S | . | -9.5 | 8.1* | 7.1 | 6.0 | 1.0
Cc1ccccc1Nc1c(-c2ccncc2)nc2ccc(Cl)cn12 | 1.9 | 9.1 | -0.2 | -16.1 | . | 40.1*
COC(=O)C1(C)CCCC2(C)C3CCC(C(C)C)C(CO)C3C(CO)CC12 (stereo not given) | -0.3 | 5.2 | 8.0* | -62.2 | -4.7 | 1.6
COc1ccc(C(=O)NC(=S)Nc2ccc3c4c(cccc24)CC3)cc1OC | -2.4 | 8.4 | . | . | -0.2 | 95.8*
CC(C)[C@H](C)NC(=O)N(C)C[C@H]1OCc2ccccc2-c2ccccc2C(=O)N([C@@H](C)CO)C[C@@H]1C | . | 55.8*[16.7 µM] | 1.0 | 0.6 | -3.5 | 13.1
C/C=C/c1ccc([C@@H]2[C@H](CO)N(C(C)=O)[C@H]2CNC(=O)c2ccncc2)cc1 | -12.1[16.7 µM] | . | -2.0 | -1.4 | -2.6 | -7.4
C[C@@H]1CN([C@H](C)CO)C(=O)Cc2cc(NS(=O)(=O)c3cccs3)ccc2O[C@H]1CN(C)Cc1ccc(C(=O)O)cc1 | -1.7[16.7 µM] | 1.1[16.7 µM] | 0.2 | 1.3 | -1.5 | 26.1
Cc1ccc(-c2ccc3c(c2)O[C@@H](CN(C)Cc2cccc(C(=O)O)c2)[C@@H](C)CN([C@H](C)CO)S3(=O)=O)cc1 | 3.9[16.7 µM] | -4.4[16.7 µM] | -0.3 | -4.6 | 1.2 | 25.0
COc1ccc2c3c(n(C)c2c1)[C@@H](CO)NCC31CN(C(=O)Nc2ccc(F)cc2F)C1 | . | . | 0.0 | 1.7 | . | 16.4
O=c1ccc(=O)n(CCc2ccccn2)[nH]1 | . | 3.9 | -1.6 | 3.7 | . | 21.2
CCOc1cc(-c2noc(CCC(=O)NCCc3ccccc3)n2)ccc1OC | 0.6 | 20.9 | -2.0 | 1.6 | 1.8 | 1.5
Oc1c(Cl)cc(CN2CCOCC2)c2cccnc12 | -21.4 | . | 27.3* | -23.0 | 3.4 | -32.7
COc1cc(C(=O)N/N=C(\Cc2ncc[nH]2)c2ccccc2)cc(OC)c1OC | . | 1.6 | 0.6 | -32.4* | . | 10.8
COc1cc(C)nc(NCc2ccccc2)n1 | 1.1 | -92.1 | . | . | . | .
CCN1C(=O)[C@H]2[C@H]3CN=C(SCc4ccc(OC)cc4)N3[C@@](CC)(C(=O)OC)[C@H]2C1=O | -11.1 | -9.9 | -1.5 | 4.0 | -0.2 | 9.6
CN(C)CCCNC(=O)C[C@@H]1CC[C@H]2[C@H](COc3ccc(NC(=O)c4ccc5c(c4)OCO5)cc3C(=O)N2C)O1 | 2.1[16.7 µM] | -5.0[16.7 µM] | 1.5 | 3.9 | 0.5 | 3.4
SMILES | miR122 inh | HIV Env fusion | F508del corr | rRNA inh HTS | Cneo AK release | INS-1E GSIS act
CO[C@@H]1CN(C)C(=O)c2cc(NS(=O)(=O)c3ccccc3C)ccc2OC[C@H](C)N(C)C[C@@H]1C | -0.1[16.7 µM] | 15.2[16.7 µM] | 0.3 | 0.3 | 1.1 | 3.5
CC(C)NC(=O)N(C)C[C@@H]1OCCCC[C@@H](C)Oc2ccc(NC(=O)Nc3ccc(F)cc3)cc2C(=O)N([C@@H](C)CO)C[C@H]1C | 8.1[16.7 µM] | -3.2[16.7 µM] | 1.0 | -1.7 | -5.1 | 6.1
C[C@@H]1CN([C@H](C)CO)C(=O)c2cccc(NC(=O)Nc3ccccc3)c2O[C@H]1CN(C)S(=O)(=O)c1cn(C)cn1 | 4.2[16.7 µM] | 23.3[16.7 µM] | 3.8 | -1.6 | 38.2 | 2.2
COc1cc(-c2nc3oc4ccccc4c(=O)c3c(=O)n2Cc2ccco2)cc(OC)c1OC | -13.9 | 92.3* | . | . | 11.3 | .
CCOC(=O)Nc1ccc2c(c1)N(C(=O)CCN1CCN(C)CC1)c1ccccc1S2 | 6.5 | . | . | . | 0.5 | .
O=C(Nc1ccccc1)[C@H]1[C@H](CO)[C@H]2Cn3c(cccc3=O)[C@H]2N1C(=O)C1CCC1 | -7.7[16.7 µM] | . | -0.5 | -0.9 | -2.6 | 2.3
Cc1ccc(C(=O)Nc2ccccc2C(=O)O)cc1S(=O)(=O)Nc1ccccc1 | 91.7* | 3.6 | -0.6 | -14.2 | 1.7 | -8.5
CCOCc1nnc(NC(C)=O)s1 | 1.4 | -24.6 | . | . | 1.5 | .
CCN1CCN(C(=O)CS(=O)(=O)Cc2nc(-c3ccccc3C)oc2C)CC1 | -6.3 | 0.5 | 4.2 | 2.2 | -1.6 | -0.6
COc1ccc(C2=Nn3c(nnc3-c3ccccc3OC)SC2)cc1OC1CCOC1 (stereo not given) | 131.4* | -242.1 | 9.7* | -14.3 | -2.8 | 56.3*
COC(=O)C1=CN(c2ccc(OC)cc2OC)C(N)=C(C#N)C1c1ccc(OC)cc1 (stereo not given) | . | -0.1 | -3.8 | -25.8* | . | 6.6
C[C@H]1CCCCO[C@H](CN(C)C)[C@@H](C)CN([C@@H](C)CO)C(=O)c2cc(N(C)C)ccc2O1 | -7.9[16.7 µM] | -9.3[16.7 µM] | -1.5 | 2.9 | 0.1 | 1.1
O=C(N/N=C/c1ccc(Cl)s1)C(O)c1ccccc1 (stereo not given) | 122.7* | -30.3 | 1.2 | 9.8 | -0.5 | -0.7
C=CCOc1ccc(/C=C2\SC(=S)N(C(C(=O)O)c3ccccc3)C2=O)cc1 (stereo not given) | . | 3.9 | -2.6 | -41.5* | . | -8.6
